Here are results for 20 compounds from ChEMBL document CHEMBL4196192, “MEPicides: α,β-Unsaturated Fosmidomycin Analogues as DXR Inhibitors against Malaria” (J Med Chem, 2018).

Calls of active or inactive are those of the source. The calls are words filed in the database; no cut-off is given here. Some results are limits rather than exact numbers.

Series [1] concerns Plasmodium falciparum. Nature of the series: Growth inhibition of Plasmodium falciparum. It is filed as functional, organism-based.
Series [2] deals with Plasmodium falciparum. Kind of series: Growth inhibition of Plasmodium falciparum 3D7 asynchronous cultures by PicoGreen dye based assay. It is filed as functional, organism-based.
Series [3] concerns the target T1, 1-deoxy-D-xylulose 5-phosphate reductoisomerase, apicoplastic (Plasmodium falciparum (isolate 3D7)) (UniProt Q8IKG4).
T1 sequence (whole entry): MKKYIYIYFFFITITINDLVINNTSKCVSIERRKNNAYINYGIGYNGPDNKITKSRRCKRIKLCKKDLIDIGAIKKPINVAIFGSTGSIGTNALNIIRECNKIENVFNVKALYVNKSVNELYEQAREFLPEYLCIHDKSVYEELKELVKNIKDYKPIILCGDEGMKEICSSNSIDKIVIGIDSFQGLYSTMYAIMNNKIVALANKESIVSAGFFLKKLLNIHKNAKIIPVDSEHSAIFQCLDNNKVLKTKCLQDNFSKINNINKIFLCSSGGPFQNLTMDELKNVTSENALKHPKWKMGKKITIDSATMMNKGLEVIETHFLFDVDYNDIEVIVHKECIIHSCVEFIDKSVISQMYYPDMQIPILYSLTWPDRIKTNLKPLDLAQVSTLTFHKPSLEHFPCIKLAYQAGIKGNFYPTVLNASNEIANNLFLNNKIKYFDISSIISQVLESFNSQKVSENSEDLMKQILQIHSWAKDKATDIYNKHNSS
Nature of the series: Inhibition of Plasmodium falciparum DXR assessed as reduction in NADPH oxidation at 100 uM in presence of DOXP by UV-visible spectrophotometry. The method in brief:
(§1)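 Recombinant P. falciparum DXR (0.86 μM) in 100 mM Tris pH 7.8, 25 mM MgCl2, 150 μM NADPH, at 37 °C; inhibitor at a single 100 μM; reaction started with 144 μM DOXP; NADPH oxidation followed at 340 nm by UV-vis spectrophotometry; percent remaining activity; duplicate.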

Series [4] addresses T2, 1-deoxy-D-xylulose 5-phosphate reductoisomerase, apicoplastic (Plasmodium falciparum (isolate 3D7), UniProt Q8IKG4).
T2 sequence (Q8IKG4 whole entry): T1 sequence (whole entry)
Kind of series: Inhibition of Plasmodium falciparum DXR assessed as reduction in NADPH oxidation in presence of DOXP by UV-visible spectrophotometry. The method in brief:
(§2)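 Recombinant P. falciparum DXR (0.86 μM) in 100 mM Tris pH 7.8, 25 mM MgCl2 and 150 μM NADPH at 37 °C. Reaction started with 144 μM DOXP. NADPH oxidation followed at 340 nm by UV–visible spectrophotometry. Compounds were screened first at a single 100 μM concentration as percent remaining activity. Assays were run in duplicate.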

In series [5] the target is T1, 1-deoxy-D-xylulose 5-phosphate reductoisomerase, apicoplastic (Plasmodium falciparum (isolate 3D7)). Nature of the series: Inhibition of Plasmodium falciparum DXR assessed as remaining enzyme activity by measuring NADPH oxidation at 100 uM in presence of DOXP by UV-visible spectrophotometry. The method, boiled down:
as §1

Series [6] has as its system Mus musculus. Nature of the series: Toxicity in luciferase-expressing Plasmodium berghei ANKA infected Swiss Webster mouse assessed as induction of adverse events at 20 mg/kg, ip administered daily for 5 days starting from 2 days post infection. Format: organism-based. The settings on record: in vivo. The method in brief:
(§3)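 Female Swiss Webster mice (25–30 g) infected ip with 10^3 luciferase-expressing P. berghei, then given ip doses daily for 5 days from day 2 in 2% methylcellulose/0.5% Tween 80 vehicle, groups of five; mice observed for adverse effects over the dosing period.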

Series [7] can be described thus: Half life in mouse plasma. It is filed as ADME, cell-free.
Series [8] relates to Plasmodium falciparum. Kind of series: Growth inhibition of Plasmodium falciparum 3D7 asynchronous cultures at 0.01 to 100 uM incubated for 72 hrs in presence of excess IPP by PicoGreen dye based assay. Format: functional, organism-based.
For series [9], the system named is Mus musculus. Nature of the series: Toxicity in luciferase-expressing Plasmodium berghei ANKA infected Swiss Webster mouse assessed as induction of adverse events at 50 mg/kg, ip administered daily for 5 days starting from 2 days post infection. It is filed as organism-based. The note with it: in vivo. The method in brief:
as §3

For series [10], the system named is Plasmodium berghei. Kind of series: Antimalarial activity against luciferase-expressing Plasmodium berghei ANKA infected in Swiss Webster mouse assessed as reduction in parasitemia by measuring reduction in luciferin signal intensity at 50 mg/kg, ip administered daily for 5 days starting from 2 days post infection by luciferase-luciferin based reporter assay relative to untreated control. Format: functional, organism-based.

For series [11], the target named is T1, 1-deoxy-D-xylulose 5-phosphate reductoisomerase, apicoplastic (Plasmodium falciparum (isolate 3D7)). Nature of the series: Inhibition of DXR in Plasmodium falciparum 3D7 assessed as reduction in CDP-ME levels at 5 times growth inhibitory IC50 incubated for 10 hrs by LC-MS/MS method.
For series [12] the target is unchanged. Kind of series: Inhibition of DXR in Plasmodium falciparum 3D7 assessed as reduction in MEcPP levels at 5 times growth inhibitory IC50 incubated for 10 hrs by LC-MS/MS method.
The test system of series [13] is Plasmodium falciparum. Nature of the series: Effect on DXR protein level in Plasmodium falciparum 3D7 at 5 times growth inhibitory IC50 incubated for 10 hrs by LC-MS/MS method. Format: organism-based.
For series [14], the system named is Plasmodium falciparum. Nature of the series: Growth inhibition of Plasmodium falciparum containing had1 mutation expressing GFP-HAD1 by PicoGreen dye based assay. It is filed as functional, organism-based.
In series [15] the target is T1, 1-deoxy-D-xylulose 5-phosphate reductoisomerase, apicoplastic (Plasmodium falciparum (isolate 3D7)). Kind of series: Inhibition of DXR in Plasmodium falciparum 3D7 assessed as reduction in MEP levels at 5 times growth inhibitory IC50 incubated for 10 hrs by LC-MS/MS method.
Series [16] has as its system HepG2. Nature of the series: Cytotoxicity in human HepG2 cells. It is filed as cell-based.
Series [17] relates to Plasmodium berghei. Kind of series: Antimalarial activity against luciferase-expressing Plasmodium berghei ANKA infected in Swiss Webster mouse assessed as reduction in parasitemia by measuring reduction in luciferin signal intensity at 20 mg/kg, ip administered daily for 5 days starting from 2 days post infection by luciferase-luciferin based reporter assay relative to untreated control. Format: functional.

For series [18], the target named is T2, 1-deoxy-D-xylulose 5-phosphate reductoisomerase, apicoplastic. Nature of the series: Inhibition of Plasmodium falciparum DXR. The method in brief: as §2
Series [19] has as its system Plasmodium falciparum. Nature of the series: Growth inhibition of Plasmodium falciparum containing had1 mutation at 0.01 to 100 uM by PicoGreen dye based assay. Format: functional, organism-based.
Series [20] deals with Plasmodium falciparum. Nature of the series: Resistance index, ratio of IC50 for Plasmodium falciparum containing had1 mutation to IC50 for growth inhibition of wild type Plasmodium falciparum 3D7 asynchronous cultures. Format: functional.
A short description of series [21]: Half life in mouse liver microsomes. Format: ADME, microsome.
The nature of series [22]: Selectivity index, ratio of IC50 for cytotoxicity in human HepG2 cells to IC50 for growth inhibition of Plasmodium falciparum 3D7 asynchronous cultures. Format: toxicity, cell-based. The note with it: read-out: Ratio IC50.
Series [23] relates to Plasmodium berghei. Kind of series: Antimalarial activity against luciferase-expressing Plasmodium berghei ANKA infected in Swiss Webster mouse assessed as reduction in parasitemia at 20 mg/kg, ip administered daily for 5 days starting from 2 days post infection by luciferase-luciferin based reporter assay. Format: functional, organism-based.

For the compound `CC(=O)N(CCCP(=O)(OCOC(=O)C(C)(C)C)OCOC(=O)C(C)(C)C)OCc1ccc2ccccc2c1`, the IC50 in series [1] was determined as 33.2 µM.
Take `CC(=O)N(O)C/C=C/P(=O)(O)O`: the IC50 was found to be 0.202 µM in [2] and 0.206 µM in series [4]. Besides, the inhibition in series [3] was greater than 75%.
For `CC(=O)N(C/C=C/P(=O)(O)O)OCc1ccc(-c2ccccc2)cc1`, the half-inhibitory concentration (IC50) in [2] stood at 2.3 µM. The inhibition in series [3] was greater than 75%.
Regarding `CC(=O)N(C/C=C/P(=O)(OCOC(=O)C(C)(C)C)OCOC(=O)C(C)(C)C)OCc1ccc2ccccc2c1`, in series [2], it took 50.5 µM to reach half-maximal inhibition (IC50).
`CC(=O)N(C/C=C/P(=O)(O)O)OCc1ccc2ccccc2c1` returned an IC50 in series [2] of 26.1 µM. Further, the inhibition in series [3] was greater than 75%. Also, the Activity in series [5] amounted to 25%.
`O=CN(O)CCCP(=O)(O)O` [FOSMIDOMYCIN SODIUM]: the IC50 in series [2] is 1.09 µM; in series [1] it was 0.09 to 0.35 µM. The inhibition in series [3] is greater than 75%.
In the case of `C[C@@H]1CC[C@H]2[C@@H](C)C(=O)O[C@@H]3O[C@@]4(C)CC[C@@H]1[C@]32OO4` [ARTEMISININ], in series [2], the concentration for half-maximal inhibition (IC50) was 0.0104 µM.
Regarding `CC(=O)N(C/C=C/P(=O)(OCOC(=O)C(C)(C)C)OCOC(=O)C(C)(C)C)OCc1ccc(-c2ccccc2)cc1`, 44.1 µM corresponded to half-maximal inhibition in [2] (IC50).
In the case of `CC(C)(C)C(=O)OCOP(=O)(/C=C/CN(O)C=O)OCOC(=O)C(C)(C)C`, the Activity result in [6], in series [9] and in [13] was “Non-Toxic” throughout. Besides, the IC50 in series [2] is 0.013 µM; in series [16], greater than 50 µM. This compound came in with a t1/2 in [7] of less than 0.083 h. Besides, the “growth inhibition (GI)” value in [8] was “inactive”. Moreover, the outcome in series [10] was Active. Moreover, the inhibition result in [11], in series [12] and in series [15] was “Active” each time. Further, in series [14], the “growth inhibition (GI)” value is “Active”. Moreover, the “log(activity)” value in series [17] turned out to be 3.
As to `CC(=O)N(C/C=C/P(=O)(OCOC(=O)C(C)(C)C)OCOC(=O)C(C)(C)C)OCc1ccc(C(C)C)cc1`, inhibition in series [2] was half-maximal at 55.2 µM (IC50).
As for `CC(=O)N(C/C=C/P(=O)(O)O)OC(C)c1ccccc1` (configuration not stated), the midpoint of inhibition in [2], the IC50, lay at 1.2 µM. In series [3], the inhibition was greater than 75%.
For `CC(=O)N(O)CCCP(=O)(O)O`, the IC50 is 0.511 µM in series [2], 0.024 µM in [18], 0.023 µM in [4] and 0.09 to 0.35 µM in [1]. Moreover, the inhibition in [3] is greater than 75%.
In turn, `COC(=O)N(O)C/C=C/P(=O)(OCOC(=O)C(C)(C)C)OCOC(=O)C(C)(C)C` displayed an IC50 in series [2] of 23.7 µM.
`CC(=O)N(C/C=C/P(=O)(O)O)OCc1ccc(C(C)C)cc1` had an IC50 in [2] of 1.1 µM. In addition, the inhibition in [3] is greater than 75%. The “growth inhibition (GI)” value in [19] is “inactive”.
On to `COC(=O)N(O)C/C=C/P(=O)(O)O`, for which the IC50 in [2] is 28.6 µM. The inhibition in [3] is greater than 75%.
`O=CN(O)C/C=C/P(=O)([O-])O.[Na+]`: the “Ratio IC50” value in series [20] is reported as 3.4. In addition, the IC50 in series [2] is 0.019 µM; in [16] it was greater than 50 µM. In addition, the t1/2 in series [7] is greater than 2 h; in [21], greater than 1 h. The “growth inhibition (GI)” value in series [8] is “inactive”. Further, in series [3], the inhibition is greater than 75%. Further, the selectivity ratio in [22] was found to be 2630. For the same compound, the “growth inhibition (GI)” value in series [14] is “Active”.
As to `O=C(N(O)C/C=C/P(=O)(O)O)C(F)(F)F`, 113 µM corresponded to half-maximal inhibition in series [2] (IC50). The inhibition in series [3] was greater than 75%. Further, the Activity in series [5] was 37%.
`CC(=O)N(O)C/C=C/P(=O)(OCOC(=O)C(C)(C)C)OCOC(=O)C(C)(C)C` had an IC50 in series [2] of 0.018 µM.
For the compound `CCN(CC)CCCC(C)Nc1ccnc2cc(Cl)ccc12` (configuration not stated), the result in series [23] was Active.
In series [2], `CC(C)(C)C(=O)OCOP(=O)(/C=C/CN(O)C(=O)C(F)(F)F)OCOC(=O)C(C)(C)C` came in with an IC50 of 14.3 µM.
